Source: ChEMBL document CHEMBL4627246, “Pyroglutamide-Based P2X7 Receptor Antagonists Targeting Inflammatory Bowel Disease” (J Med Chem, 2020)
Active and inactive are the calls of the source. No cut-off for these calls is given here.

Assays:
[1] = target: T1, P2X purinoceptor 7 (Homo sapiens) (UniProt Q99572); experiment: Antagonist activity at P2X7R in human THP1 cells assessed as inhibition of LPS and BzATP-induced ROS production at 10^-5 mol/L pretreated with compound followed by LPS/BzATP addition and measured up to 5 hrs by kinetic chemiluminescence based fluorometric analysis; type: cell-based; conditions: THP-1
T1 sequence (whole entry): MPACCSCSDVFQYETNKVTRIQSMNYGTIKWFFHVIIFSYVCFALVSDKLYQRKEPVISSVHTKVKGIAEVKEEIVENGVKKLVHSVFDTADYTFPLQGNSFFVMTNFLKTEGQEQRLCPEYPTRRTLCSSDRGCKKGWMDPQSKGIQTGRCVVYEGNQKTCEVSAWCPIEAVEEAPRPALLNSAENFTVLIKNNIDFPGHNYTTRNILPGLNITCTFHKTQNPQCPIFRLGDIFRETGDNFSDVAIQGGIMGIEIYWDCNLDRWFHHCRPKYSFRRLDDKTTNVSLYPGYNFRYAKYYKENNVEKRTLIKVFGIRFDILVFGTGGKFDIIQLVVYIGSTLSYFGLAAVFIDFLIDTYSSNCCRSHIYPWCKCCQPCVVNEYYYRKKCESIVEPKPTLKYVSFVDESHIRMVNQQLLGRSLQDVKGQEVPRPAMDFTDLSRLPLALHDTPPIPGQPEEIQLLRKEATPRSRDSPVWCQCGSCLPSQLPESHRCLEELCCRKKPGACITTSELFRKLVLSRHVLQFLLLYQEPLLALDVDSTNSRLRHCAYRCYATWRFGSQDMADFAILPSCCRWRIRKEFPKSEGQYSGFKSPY
Procedure, shortened: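 PMA-differentiated THP-1 macrophages (10^5 cells) in RPMI 1640 + 10% FBS pretreated with antagonist at 10^-5 mol/L, then LPS 10 μmol/L plus BzATP 70 μmol/L at 37 °C, 5% CO2; horseradish peroxidase (50 μg/mL) and luminol (50 μM) mixture added, chemiluminescence read on a fluorometer; cell-free H2O2 serves as positive control.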

[2] = target: T1, P2X purinoceptor 7 (Homo sapiens); experiment: Antagonist activity at P2X7 receptor in human THP-1 cells assessed as inhibition of LPS and BzATP-induced IL-1beta production at 10^-6 mol/L pretreated with compound followed by LPS/BzATP addition and measured after 2 to 6 hrs by ELISA; type: cell-based; conditions: TDE = time-dependent effect
Procedure, shortened: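 PMA (100nM)-differentiated THP-1 macrophages (RPMI 1640, 10% FCS), 10^6 cells, pretreated with antagonist at […], then challenged with LPS 10 μmol/L and BzATP 70 μmol/L at 37 °C, 5% CO2; IL1β measured by ELISA, including the 6 h point; mean ± SD, P<0.05 significant.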

[3] = target: T1, P2X purinoceptor 7 (Homo sapiens); experiment: Antagonist activity at P2X7 receptor in human THP-1 cells assessed as inhibition of LPS and BzATP-induced IL-1beta production at 10^-5 mol/L pretreated with compound followed by LPS/BzATP addition and measured after 2 to 6 hrs by ELISA; type: cell-based
Procedure, shortened: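 THP-1 monocytes grown in RPMI 1640 + 10% FCS, differentiated to macrophages with PMA (100nM); 10^6 cells pretreated with antagonist at 10^-5 mol/L, then exposed to LPS 10 μmol/L plus BzATP 70 μmol/L at 37 °C, 5% CO2; IL1β quantified by ELISA in samples at 2, 4 and 6 h; mean ± SD, significance P<0.05.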

[4] = target: T2, P2X purinoceptor 7 (Homo sapiens, UniProt Q99572); experiment: Displacement of [3H]-A804598 from human P2X7 expressed in human HEK293 cell membrane incubated for 1 hr by microplate scintillation counting method; type: cell membranes
T2 sequence (Q99572 whole entry): T1 sequence (whole entry)

[5] = target: T1, P2X purinoceptor 7 (Homo sapiens); experiment: Inhibition of human P2X7 expressed in human HEK293 cells assessed as reduction in BzATP-stimulated TO-PRO-3 incorporation at 10 uM preincubated with compound and TO-PRO-3 for 15 mins prior to BzATP addition and measured after 1 hr by Fluo-3AM dye based flow cytometry relative to control; type: cell-based
Procedure, shortened: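 HEK-293 cells overexpressing human P2RX7 loaded with Fluo-3 AM, then incubated with TO-PRO-3 (large pore uptake) and propidium iodide (viability) plus compound (10⁻⁵ M single point) for 15 min before BzATP 100 µM. After 1 h, flow cytometry; percentage of Fluo-3/TO-PRO-3 double-positive cells calculated. Mean of n ≥ 2 with positive control.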

[6] = target: T1, P2X purinoceptor 7 (Homo sapiens); experiment: Antagonist activity at P2X7R in human THP1 cells assessed as inhibition of LPS and BzATP-induced cell death at 10^-6 mol/L pretreated with compound followed by LPS/BzATP addition and measured after 4 hrs by sytox green dye based flow cytometry; conditions: THP-1
[7] = target: T1, P2X purinoceptor 7 (Homo sapiens); experiment: Antagonist activity at P2X7R in human THP1 cells assessed as inhibition of LPS and BzATP-induced cell death at 10^-6 mol/L pretreated with compound followed by LPS/BzATP addition and measured after 6 hrs by sytox green dye based flow cytometry; conditions: THP-1
[8] = target: T1, P2X purinoceptor 7 (Homo sapiens); experiment: Antagonist activity at P2X7R in human THP1 cells assessed as inhibition of LPS and BzATP-induced ROS production at 10^-6mol/L pretreated with compound followed by LPS/BzATP addition and measured after 4 hrs by kinetic chemiluminescence based fluorometric analysis; type: cell-based; conditions: THP-1
Procedure, shortened: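 Differentiated THP-1 macrophages (10^5 cells, RPMI 1640 + 10% FBS) pretreated with antagonist at 10^-6 mol/L before LPS (10 μmol/L) and BzATP (70 μmol/L), 37 °C, 5% CO2; ROS detected as luminol (50 μM)/horseradish peroxidase (50 μg/mL) chemiluminescence on a fluorometer; H2O2 without cells as positive control.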

[9] = Metabolic stability in human liver microsomes assessed as intrinsic clearance at 0.2 mg/ml incubated for 60 mins by UPLC/MS-MS analysis; type: ADME, Microsome; conditions: read-out: CLH
[10] = Metabolic stability in human liver microsomes assessed as half life at 0.2 mg/ml incubated for 60 mins by UPLC/MS-MS analysis; type: ADME, Microsome
[11] = Drug metabolism in mouse measured after 40 mins; type: ADME; conditions: read-out: Drug metabolism
[12] = tested on: Mus musculus; experiment: Antiinflammatory activity against DSS-induced colitis C57BL/6J mouse model assessed as areas of normal colonic mucosa with straight and larger crypts on muscularis mucosa at 2.5 mg/kg, ip administered daily and measured after day 14 by hematoxylin and eosin staining based microscopic analysis; type: functional, organism-based
Procedure, shortened: (§1)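 DSS colitis in WT mice: 3.8% DSS in drinking water days 1–5, then tap water for 10 days; compound 2.5 mg/kg given i.p. daily in 10% DMSO/PBS; cohorts of 10 mice per group, placebo as comparator; weight loss and clinical disease score tracked; colon sections at day 14 stained with H&E and histologically scored; data as mean ± SEM.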

[13] = tested on: Mus musculus; experiment: Antiinflammatory activity against DSS-induced colitis C57BL/6J mouse model assessed as decrease in inflammation level in colon at 2.5 mg/kg, ip administered daily and measured after day 14 by hematoxylin and eosin staining based microscopic analysis; type: functional; conditions: 336 h; procedure, shortened: as §1
[14] = Metabolic stability in human hepatocytes; type: ADME, cell-based, Hepatocyte
[15] = tested on: HEK293; experiment: Cytotoxicity against human HEK293 cells assessed as reduction in cell viability at 10^-5 mol/L incubated for 72 hrs; type: cell-based; conditions: hek293, 72 h, 10 µM
Procedure, shortened: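 Wild-type and P2RX7-transfected HEK293 cells exposed to compound for 72 hours; viability compared against untreated control.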

[16] = target: T3, P2X purinoceptor 1 (Homo sapiens) (UniProt P51575); experiment: Antagonist activity at P2X1 receptor in human platelet assessed as inhibition of thrombin-induced platelet aggregation at 10 '-5 to 10^-6 mol/L pretreated with compound and LPS/BzATP for 10 mins followed by thrombin addition and measured for 8 mins by aggregometry analysis; type: cell-based
T3 sequence (whole entry): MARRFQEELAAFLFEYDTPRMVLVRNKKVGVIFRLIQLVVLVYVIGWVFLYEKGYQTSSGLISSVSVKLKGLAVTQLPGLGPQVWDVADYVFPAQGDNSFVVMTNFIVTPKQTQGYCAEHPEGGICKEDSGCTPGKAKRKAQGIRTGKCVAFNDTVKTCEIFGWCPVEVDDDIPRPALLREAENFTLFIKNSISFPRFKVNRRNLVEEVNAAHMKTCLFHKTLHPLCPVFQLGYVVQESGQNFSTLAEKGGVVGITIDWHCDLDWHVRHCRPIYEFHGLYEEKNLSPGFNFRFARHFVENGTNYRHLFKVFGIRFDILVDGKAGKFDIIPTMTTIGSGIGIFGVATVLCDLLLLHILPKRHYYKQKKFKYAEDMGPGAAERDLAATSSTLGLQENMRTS

[17] = Solubility of compound in saline at 1mg/ml; type: physicochemical; conditions: buffer
[18] = target: T1, P2X purinoceptor 7 (Homo sapiens); experiment: Antagonist activity at P2X7R in human THP1 cells assessed as inhibition of LPS and BzATP-induced IL-1beta expression by measuring increase in proIL-1beta expression in cell supernatant extract at 10^-6 mol/L pretreated with compound followed by LPS/BzATP addition and measured after 6 hrs by Western blot analysis; type: cell-based; conditions: THP-1
[19] = target: T1, P2X purinoceptor 7 (Homo sapiens); experiment: Antagonist activity at P2X7R in human THP1 cells assessed as inhibition of LPS and BzATP-induced mature form of IL-1beta expression in cells supernatant at 10^-6 mol/L pretreated with compound followed by LPS/BzATP addition and measured after 2 to 6 hrs by Western blot analysis; type: cell-based; conditions: THP-1
[20] = target: T1, P2X purinoceptor 7 (Homo sapiens); experiment: Antagonist activity at P2X7R in human THP1 cells assessed as inhibition of LPS and BzATP-induced mature form of IL-1beta expression in whole cell extract at 10^-6 mol/L pretreated with compound followed by LPS/BzATP addition and measured after 2 to 6 hrs by Western blot analysis; type: cell-based; conditions: THP-1

With `CN1C(=O)CC[C@H]1C(=O)NCc1ccc(Cl)cc1Cl` the inhibition [1] was “Active”, the inhibition [2] was “Tde” and the inhibition [3] was “Active”. It also gave an IC50 [4] of 862 nM, a Ki [4] of 176 nM and an inhibition [5] of 100%. The inhibition [6] was “Active”, the inhibition [7] was “inactive” and the inhibition [8] was “Active”. The microsomal CLint [9] was 3.6 µL/min/mg, the half-life [10] was 619 min and the metabolised at 40 min [11] was 5.1%. For the same molecule, the Activity [12] was “Active”, the inhibition in vivo at 2.5 mg/kg [13] was 42 to 50% and the Stability [14] was “Stable”.
For `O=C(NCc1ccc(Cl)cc1Cl)[C@@H]1CCC(=O)N1c1ccoc1`, the inhibition [1] was “Active”, the inhibition [2] was “Tde” and the inhibition [3] was “Active”. For the same molecule, the IC50 [4] was 422 nM, the Ki [4] was 86 nM and the inhibition [5] was 85%. The Activity [15] was “Non-Toxic”, the Activity [16] was “inactive” and the solubility [17] was “Insoluble”. It also gave a microsomal CLint [9] of 630 µL/min/mg, a half-life [10] of 2.9 min and a metabolised at 40 min [11] of 99.9%. For the same molecule, the Stability [14] was “Unstable”.
In the case of `O=C(NCc1cccc(C(F)(F)F)c1Cl)[C@@H]1CCC(=O)N1c1cccs1`, the inhibition [1] is reported as “Active”, the inhibition [2] is reported as “Tde” and the inhibition [3] is reported as “Active”. It also gave an IC50 [4] of 218 nM, a Ki [4] of 44 nM and an inhibition [5] of 100%. The inhibition [18] was “Active”, the inhibition [19] was “Active” and the inhibition [20] was “Active”. The Activity [15] was “Non-Toxic”, the Activity [16] was “inactive” and the solubility [17] was “Insoluble”. The microsomal CLint [9] was 530 µL/min/mg, the half-life [10] was 3.8 min and the metabolised at 40 min [11] was 99.7%. For the same molecule, the Stability [14] was “Unstable”.
In the case of `O=C(NCc1ccc(Cl)cc1Cl)[C@@H]1CCC(=O)N1c1ccco1`, the inhibition [1] is reported as “Active”, the inhibition [2] is reported as “Tde” and the inhibition [3] is reported as “Active”. For the same molecule, the IC50 [4] was 575 nM, the Ki [4] was 118 nM and the inhibition [5] was 94%. The Activity [15] was “Non-Toxic”, the Activity [16] was “inactive” and the solubility [17] was “Insoluble”. For the same molecule, the microsomal CLint [9] was 411 µL/min/mg, the half-life [10] was 5.2 min and the metabolised at 40 min [11] was 99.2%. The Stability [14] was “Unstable”.
